pIC50: −log10 of the molar value. Calls of active or inactive are those of the source. The calls are words filed in the database; no cut-off is given here.
Columns and labels:
[1] = Antioxidant activity assessed as superoxide-scavenging activity by nitrite method; type: functional
[2] = target: Xanthine dehydrogenase/oxidase (Homo sapiens, UniProt P47989); assay: Inhibition of xanthine oxidase assessed as decrease in uric acid production by spectrophotometry
Method in brief: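 Flavonoid at various concentrations with 50 µM xanthine, 0.2 mM hydroxylamine and 0.1 mM EDTA. Stopped with HCl, then uric acid read as absorbance at 290 nm against an enzyme-free blank. IC50 by linear regression.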

[3] = Prooxidant effect assessed as superoxide production by nitrite method; type: functional
Method in brief: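 Xanthine oxidase (6.25 mU/mL, in 200 mM phosphate buffer pH 7.50) generated superoxide from 50 µM xanthine with 0.2 mM hydroxylamine and 0.1 mM EDTA, plus flavonoid at various concentrations. Incubated 30 min at 37 °C. Superoxide read by the nitrite method: stood 30 min at room temperature, then absorbance at 550 nm. Levels compared with control experiments; IC50 from linear regression.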

Chain of Xanthine dehydrogenase/oxidase (P47989 whole entry): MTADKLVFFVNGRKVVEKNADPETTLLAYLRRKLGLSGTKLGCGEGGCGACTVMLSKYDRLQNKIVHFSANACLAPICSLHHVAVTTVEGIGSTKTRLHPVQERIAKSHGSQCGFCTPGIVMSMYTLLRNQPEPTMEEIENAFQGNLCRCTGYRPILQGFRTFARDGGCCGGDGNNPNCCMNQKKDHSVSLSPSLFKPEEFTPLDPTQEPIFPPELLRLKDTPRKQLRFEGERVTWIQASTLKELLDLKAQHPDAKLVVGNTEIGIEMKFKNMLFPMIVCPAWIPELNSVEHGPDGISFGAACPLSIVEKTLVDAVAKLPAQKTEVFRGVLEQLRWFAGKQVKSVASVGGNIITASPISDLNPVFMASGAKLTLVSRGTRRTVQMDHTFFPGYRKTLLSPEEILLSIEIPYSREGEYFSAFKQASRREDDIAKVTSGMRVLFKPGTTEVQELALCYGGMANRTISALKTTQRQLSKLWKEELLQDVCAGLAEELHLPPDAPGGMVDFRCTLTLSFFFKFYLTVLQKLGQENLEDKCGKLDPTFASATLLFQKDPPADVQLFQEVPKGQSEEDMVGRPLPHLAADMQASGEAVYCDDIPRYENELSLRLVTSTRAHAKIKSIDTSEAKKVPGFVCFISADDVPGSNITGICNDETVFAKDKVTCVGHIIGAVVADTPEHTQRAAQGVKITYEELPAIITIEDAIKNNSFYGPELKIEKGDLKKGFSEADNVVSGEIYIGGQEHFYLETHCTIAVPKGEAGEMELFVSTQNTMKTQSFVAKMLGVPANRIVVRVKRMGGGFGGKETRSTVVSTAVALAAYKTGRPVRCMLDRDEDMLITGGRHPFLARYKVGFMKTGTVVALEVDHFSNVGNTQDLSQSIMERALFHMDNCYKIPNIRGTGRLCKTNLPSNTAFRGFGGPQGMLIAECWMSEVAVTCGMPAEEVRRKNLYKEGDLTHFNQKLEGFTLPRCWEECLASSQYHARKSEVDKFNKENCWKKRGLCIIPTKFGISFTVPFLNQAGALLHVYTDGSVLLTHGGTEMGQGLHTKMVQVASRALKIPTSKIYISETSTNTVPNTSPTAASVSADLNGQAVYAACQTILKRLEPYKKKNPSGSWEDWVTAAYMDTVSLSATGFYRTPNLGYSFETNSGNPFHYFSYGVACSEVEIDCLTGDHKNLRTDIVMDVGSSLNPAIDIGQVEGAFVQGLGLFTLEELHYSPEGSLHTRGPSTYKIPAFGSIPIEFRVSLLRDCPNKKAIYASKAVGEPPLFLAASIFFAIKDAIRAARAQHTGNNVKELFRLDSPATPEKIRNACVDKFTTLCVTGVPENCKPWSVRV

Row | pIC50 [1] | pIC50 [2] | Structure (SMILES) | Activity [3]
1 | < 4.00 | < 4.00 | COc1cc2oc(-c3ccc(O[C@@H]4O[C@H](CO)[C@@H](O)[C@H](O)[C@H]4O)cc3)cc(=O)c2c(O)c1OC [CIRSIMARIN] | –
2 | 5.47 | 4.83 | C[C@@H]1O[C@@H](OC[C@H]2O[C@@H](Oc3c(-c4ccc(O)cc4)oc4cc(O)cc(O)c4c3=O)[C@H](O)[C@@H](O)[C@@H]2O)[C@H](O)[C@H](O)[C@H]1O [NICOTIFLOROSIDE] | –
3 | 6.08 | 5.97 | O=c1c(O)c(-c2ccc(O)cc2)oc2cc(O)cc(O)c12 [KAEMPFEROL] | –
4 | 5.59 | 5.11 | COc1cc(O)c2c(=O)c(O)c(-c3ccc(OC)c(O)c3)oc2c1 [OMBUINE] | –
5 | – | 4.28 | C[C@@H]1O[C@@H](OC[C@H]2O[C@@H](Oc3c(-c4ccc(O)c(O)c4)oc4cc(O)cc(O)c4c3=O)[C@H](O)[C@@H](O)[C@@H]2O)[C@H](O)[C@H](O)[C@H]1O [RUTIN] | –
6 | < 4.00 | < 4.00 | COc1cc(-c2cc(=O)c3c(O)cc(O[C@@H]4O[C@H](CO)[C@@H](O)[C@H](O)[C@H]4O[C@@H]4O[C@@H](C)[C@H](O)[C@@H](O)[C@H]4O)cc3o2)ccc1O [CHRYSOERIOL-7-O-NEOHESPERIDOSIDE] | –
7 | 5.73 | 6.08 | O=c1cc(-c2ccccc2)oc2cc(O)cc(O)c12 [CHRYSIN] | –
8 | 5.63 | 4.92 | C[C@@H]1O[C@@H](O[C@H]2[C@H](Oc3cc(O)c4c(=O)cc(-c5ccc(O)c(O)c5)oc4c3)O[C@H](CO)[C@@H](O)[C@@H]2O)[C@H](O)[C@H](O)[C@H]1O [LONICERIN] | –
9 | < 4.00 | < 4.00 | O=C(/C=C/c1ccc(O)cc1)OC[C@H]1O[C@@H](Oc2c(-c3ccc(O)cc3)oc3cc(O)cc(O)c3c2=O)[C@H](O)[C@@H](O)[C@@H]1O [TILIROSIDE] | –

The next lines start with the compound.

Row | Structure (SMILES) | pIC50 [1] | pIC50 [2] | Activity [3]
10 | Oc1ncnc2[nH]ncc12 [ALLOPURINOL] | 6.64 | – | –
11 | O=C1C[C@@H](c2ccc(O)cc2)Oc2cc(O)cc(O)c21 [NARINGENIN] | < 4.30 | < 4.30 | –
12 | C[C@@H]1O[C@@H](Oc2c(-c3ccc(O)c(O)c3)oc3cc(O)cc(O)c3c2=O)[C@H](O)[C@H](O)[C@H]1O [QUERCITRIN] | 5.09 | < 4.00 | –
13 | O=C1c2c(O)cc(O)cc2OC(c2ccc(O)c(O)c2)C1O (racemic) [TAXIFOLIN] | 5.76 | – | –
14 | O=c1c(O)c(-c2ccccc2)oc2ccccc12 [FLAVONOL] | < 4.00 | < 4.00 | –
15 | Oc1cc(O)c2c(c1)O[C@H](c1ccc(O)c(O)c1)[C@@H](O)C2 [CIANIDANOL] | 5.79 | < 4.00 | –
16 | O=c1c(O)c(-c2cc(O)c(O)c(O)c2)oc2cc(O)cc(O)c12 [MYRICETIN] | 6.48 | 5.62 | –
17 | COc1ccc(-c2cc(=O)c3c(OC)c(OC)c(OC)c(OC)c3o2)cc1OC [NOBILETIN] | < 4.00 | < 4.00 | –
18 | Oc1cc(O)c2c(c1)O[C@H](c1cc(O)c(O)c(O)c1)[C@H](O)C2 [EPIGALLOCATECHIN] | 6.32 | < 4.00 | –
19 | O=C1CC(c2ccc(O)cc2)Oc2ccccc21 (configuration not stated) [4'-HYDROXY-FLAVANONE] | < 4.74 | < 4.52 | –
20 | COc1ccc(-c2cc(=O)c3c(OC)c(OC)c(OC)c(OC)c3o2)cc1 [TANGERETIN] | < 4.00 | < 4.00 | –
21 | COc1cc(-c2oc3cc(O)cc(O)c3c(=O)c2O)ccc1O [ISORHAMNETIN] | 5.56 | 5.60 | –
22 | O=c1c(O)c(-c2ccc(O)c(O)c2)oc2cc(O)ccc12 [FISETIN] | 5.74 | 5.36 | –
23 | O=c1cc(-c2ccccc2)oc2cc(O)ccc12 [7-HYDROXYFLAVONE] | < 4.00 | 4.42 | Active
24 | O=c1c(O)c(-c2ccc(O)c(O)c2)oc2cc(O)cc(O)c12 [QUERCETIN] | 5.79 | – | –
25 | O=c1cc(-c2ccc(O)cc2)oc2cc(O)cc(O)c12 [APIGENIN] | 5.88 | 6.15 | –
26 | O=c1cc(-c2ccccc2)oc2cc(O)c(O)c(O)c12 [BAICALEIN] | 5.57 | 5.55 | –
27 | O=c1c(O)c(-c2ccccc2)oc2cc(O)cc(O)c12 [GALANGIN] | 5.17 | 5.74 | –
28 | O=c1cc(-c2ccc(O)c(O)c2)oc2cc(O)cc(O)c12 [LUTEOLIN] | 5.95 | 6.26 | –
29 | Oc1cc(O)c2c(c1)O[C@H](c1ccc(O)c(O)c1)[C@H](O)C2 [(-)-EPICATECHIN] | 5.80 | < 4.00 | –
30 | O=c1c(O)c(-c2ccc(O)cc2O)oc2cc(O)cc(O)c12 [MORIN] | 5.04 | 5.00 | –
